Peptide text beside a SMILES is read from it.
Key:
[1] = target: Rhodesain (Trypanosoma brucei rhodesiense) (UniProt Q95PM0); assay: Inhibition of Trypanosoma brucei rhodesiense rhodesain after 12 hrs by fluorescence spectroscopy-based on-bead assay; parameters: concentration or dose not given beside the values; conditions: concentration not given here
Procedure, shortened: (§1)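 Library members on resin (PEGA, theoretical loading 0.40 mmol/g; added as DMSO suspension, 0.64 mM final inhibitor) preincubated with enzyme 12 h, then Cbz-Phe-Arg-AMC 40 μM added; AMC release followed by fluorescence (ex 380/em 460 nm). Kinetics compared with inhibitor-free amino-PEGA resin.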

[2] = Inhibition of Plasmodium falciparum falcipain-2 after 12 hrs by fluorescence spectroscopy-based on-bead assay; parameters: concentration or dose not given beside the values; conditions: concentration not given here; procedure, shortened: as §1

Rhodesain (Trypanosoma brucei rhodesiense), sequence (Q95PM0 1-450): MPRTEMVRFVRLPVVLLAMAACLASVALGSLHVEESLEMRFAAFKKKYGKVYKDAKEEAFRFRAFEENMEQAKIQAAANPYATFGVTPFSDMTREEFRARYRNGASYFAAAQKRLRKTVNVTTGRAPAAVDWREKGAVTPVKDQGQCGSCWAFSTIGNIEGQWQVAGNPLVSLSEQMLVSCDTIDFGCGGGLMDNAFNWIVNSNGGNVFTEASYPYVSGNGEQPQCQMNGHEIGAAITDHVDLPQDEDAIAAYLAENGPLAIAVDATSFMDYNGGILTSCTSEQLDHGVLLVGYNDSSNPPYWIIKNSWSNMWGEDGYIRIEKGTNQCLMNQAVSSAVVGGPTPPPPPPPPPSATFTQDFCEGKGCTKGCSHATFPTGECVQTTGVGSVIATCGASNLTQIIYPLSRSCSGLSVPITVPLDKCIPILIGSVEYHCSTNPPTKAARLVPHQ

Structure (SMILES)	inhibition [1] [%]	inhibition [2] [%]
CC(C)C[C@H](NC(=O)[C@@H](NC(=O)[C@H](CC(N)=O)NC(=O)/C=C/C(=O)N[C@@H](C)C(=O)NCC(=O)N[C@@H](Cc1ccccc1)C(=O)O)C1CCCCC1)C(=O)N[C@H](C(N)=O)C(C)C (HELM PEPTIDE1{[C[C@H](NC(=O)/C=C/C(=O)[*:2])C(=O)NCC(=O)N[C@@H](Cc1ccccc1)C(=O)O].N.[O=C([C@@H](N[*:1])C1CCCCC1)[*:2]].L.V.[am]}$$$$V2.0)	66	40
CC(C)[C@H](NC(=O)[C@@H](NC(=O)[C@@H](NC(=O)[C@H](CC(N)=O)NC(=O)/C=C/C(=O)N[C@@H](C)C(=O)NCC(=O)N[C@@H](Cc1ccccc1)C(=O)O)C1CCCCC1)C(C)C)C(N)=O (HELM PEPTIDE1{[C[C@H](NC(=O)/C=C/C(=O)[*:2])C(=O)NCC(=O)N[C@@H](Cc1ccccc1)C(=O)O].N.[O=C([C@@H](N[*:1])C1CCCCC1)[*:2]].V.V.[am]}$$$$V2.0)	50	62
CC(C)[C@H](NC(=O)[C@H](C)NC(=O)[C@@H](NC(=O)[C@H](CC(N)=O)NC(=O)/C=C/C(=O)N[C@@H](C)C(=O)NCC(=O)N[C@@H](Cc1ccccc1)C(=O)O)c1ccccc1)C(N)=O (HELM PEPTIDE1{[C[C@H](NC(=O)/C=C/C(=O)[*:2])C(=O)NCC(=O)N[C@@H](Cc1ccccc1)C(=O)O].N.[Phg].A.V.[am]}$$$$V2.0)	44	35
CC(C)C[C@H](NC(=O)[C@@H](NC(=O)[C@H](CC(N)=O)NC(=O)/C=C/C(=O)N[C@@H](C)C(=O)NCC(=O)N[C@@H](Cc1ccccc1)C(=O)O)c1ccccc1)C(=O)N[C@H](C(N)=O)C(C)C (HELM PEPTIDE1{[C[C@H](NC(=O)/C=C/C(=O)[*:2])C(=O)NCC(=O)N[C@@H](Cc1ccccc1)C(=O)O].N.[Phg].L.V.[am]}$$$$V2.0)	55	55
CC(C)[C@H](NC(=O)[C@@H](NC(=O)[C@@H](NC(=O)[C@H](CC(N)=O)NC(=O)/C=C/C(=O)N[C@@H](C)C(=O)NCC(=O)N[C@@H](Cc1ccccc1)C(=O)O)c1ccccc1)C(C)C)C(N)=O (HELM PEPTIDE1{[C[C@H](NC(=O)/C=C/C(=O)[*:2])C(=O)NCC(=O)N[C@@H](Cc1ccccc1)C(=O)O].N.[Phg].V.V.[am]}$$$$V2.0)	37	51
CC(C)[C@H](NC(=O)[C@H](C)NC(=O)[C@H](Cc1ccccc1)NC(=O)[C@H](CCC(N)=O)NC(=O)/C=C/C(=O)N[C@@H](C)C(=O)NCC(=O)N[C@@H](Cc1ccccc1)C(=O)O)C(N)=O (HELM PEPTIDE1{[C[C@H](NC(=O)/C=C/C(=O)[*:2])C(=O)NCC(=O)N[C@@H](Cc1ccccc1)C(=O)O].Q.F.A.V.[am]}$$$$V2.0)	30	25
CC(C)C[C@H](NC(=O)[C@H](Cc1ccccc1)NC(=O)[C@H](CCC(N)=O)NC(=O)/C=C/C(=O)N[C@@H](C)C(=O)NCC(=O)N[C@@H](Cc1ccccc1)C(=O)O)C(=O)N[C@H](C(N)=O)C(C)C (HELM PEPTIDE1{[C[C@H](NC(=O)/C=C/C(=O)[*:2])C(=O)NCC(=O)N[C@@H](Cc1ccccc1)C(=O)O].Q.F.L.V.[am]}$$$$V2.0)	60	49
CC(C)[C@H](NC(=O)[C@@H](NC(=O)[C@H](Cc1ccccc1)NC(=O)[C@H](CCC(N)=O)NC(=O)/C=C/C(=O)N[C@@H](C)C(=O)NCC(=O)N[C@@H](Cc1ccccc1)C(=O)O)C(C)C)C(N)=O (HELM PEPTIDE1{[C[C@H](NC(=O)/C=C/C(=O)[*:2])C(=O)NCC(=O)N[C@@H](Cc1ccccc1)C(=O)O].Q.F.V.V.[am]}$$$$V2.0)	45	58
CC[C@H](C)[C@H](NC(=O)[C@H](CCC(N)=O)NC(=O)/C=C/C(=O)N[C@@H](C)C(=O)NCC(=O)N[C@@H](Cc1ccccc1)C(=O)O)C(=O)N[C@@H](C)C(=O)N[C@H](C(N)=O)C(C)C (HELM PEPTIDE1{[C[C@H](NC(=O)/C=C/C(=O)[*:2])C(=O)NCC(=O)N[C@@H](Cc1ccccc1)C(=O)O].Q.I.A.V.[am]}$$$$V2.0)	29	43
CC[C@H](C)[C@H](NC(=O)[C@H](CCC(N)=O)NC(=O)/C=C/C(=O)N[C@@H](C)C(=O)NCC(=O)N[C@@H](Cc1ccccc1)C(=O)O)C(=O)N[C@@H](CC(C)C)C(=O)N[C@H](C(N)=O)C(C)C (HELM PEPTIDE1{[C[C@H](NC(=O)/C=C/C(=O)[*:2])C(=O)NCC(=O)N[C@@H](Cc1ccccc1)C(=O)O].Q.I.L.V.[am]}$$$$V2.0)	47	46
CC[C@H](C)[C@H](NC(=O)[C@H](CCC(N)=O)NC(=O)/C=C/C(=O)N[C@@H](C)C(=O)NCC(=O)N[C@@H](Cc1ccccc1)C(=O)O)C(=O)N[C@H](C(=O)N[C@H](C(N)=O)C(C)C)C(C)C (HELM PEPTIDE1{[C[C@H](NC(=O)/C=C/C(=O)[*:2])C(=O)NCC(=O)N[C@@H](Cc1ccccc1)C(=O)O].Q.I.V.V.[am]}$$$$V2.0)	38	54
CC(C)C[C@H](NC(=O)[C@H](CCC(N)=O)NC(=O)/C=C/C(=O)N[C@@H](C)C(=O)NCC(=O)N[C@@H](Cc1ccccc1)C(=O)O)C(=O)N[C@@H](C)C(=O)N[C@H](C(N)=O)C(C)C (HELM PEPTIDE1{[C[C@H](NC(=O)/C=C/C(=O)[*:2])C(=O)NCC(=O)N[C@@H](Cc1ccccc1)C(=O)O].Q.L.A.V.[am]}$$$$V2.0)	7	54
CC(C)C[C@H](NC(=O)[C@H](CCC(N)=O)NC(=O)/C=C/C(=O)N[C@@H](C)C(=O)NCC(=O)N[C@@H](Cc1ccccc1)C(=O)O)C(=O)N[C@@H](CC(C)C)C(=O)N[C@H](C(N)=O)C(C)C (HELM PEPTIDE1{[C[C@H](NC(=O)/C=C/C(=O)[*:2])C(=O)NCC(=O)N[C@@H](Cc1ccccc1)C(=O)O].Q.L.L.V.[am]}$$$$V2.0)	56	55
CC(C)[C@H](NC(=O)[C@H](C)NC(=O)[C@@H](NC(=O)[C@H](CCC(N)=O)NC(=O)/C=C/C(=O)N[C@@H](C)C(=O)NCC(=O)N[C@@H](Cc1ccccc1)C(=O)O)C1CCCCC1)C(N)=O (HELM PEPTIDE1{[C[C@H](NC(=O)/C=C/C(=O)[*:2])C(=O)NCC(=O)N[C@@H](Cc1ccccc1)C(=O)O].Q.[O=C([C@@H](N[*:1])C1CCCCC1)[*:2]].A.V.[am]}$$$$V2.0)	39	55
CC(C)C[C@H](NC(=O)[C@@H](NC(=O)[C@H](CCC(N)=O)NC(=O)/C=C/C(=O)N[C@@H](C)C(=O)NCC(=O)N[C@@H](Cc1ccccc1)C(=O)O)C1CCCCC1)C(=O)N[C@H](C(N)=O)C(C)C (HELM PEPTIDE1{[C[C@H](NC(=O)/C=C/C(=O)[*:2])C(=O)NCC(=O)N[C@@H](Cc1ccccc1)C(=O)O].Q.[O=C([C@@H](N[*:1])C1CCCCC1)[*:2]].L.V.[am]}$$$$V2.0)	52	47
CC(C)[C@H](NC(=O)[C@@H](NC(=O)[C@@H](NC(=O)[C@H](CCC(N)=O)NC(=O)/C=C/C(=O)N[C@@H](C)C(=O)NCC(=O)N[C@@H](Cc1ccccc1)C(=O)O)C1CCCCC1)C(C)C)C(N)=O (HELM PEPTIDE1{[C[C@H](NC(=O)/C=C/C(=O)[*:2])C(=O)NCC(=O)N[C@@H](Cc1ccccc1)C(=O)O].Q.[O=C([C@@H](N[*:1])C1CCCCC1)[*:2]].V.V.[am]}$$$$V2.0)	43	47
CC(C)[C@H](NC(=O)[C@H](C)NC(=O)[C@@H](NC(=O)[C@H](CCC(N)=O)NC(=O)/C=C/C(=O)N[C@@H](C)C(=O)NCC(=O)N[C@@H](Cc1ccccc1)C(=O)O)c1ccccc1)C(N)=O (HELM PEPTIDE1{[C[C@H](NC(=O)/C=C/C(=O)[*:2])C(=O)NCC(=O)N[C@@H](Cc1ccccc1)C(=O)O].Q.[Phg].A.V.[am]}$$$$V2.0)	12	55
CC(C)C[C@H](NC(=O)[C@@H](NC(=O)[C@H](CCC(N)=O)NC(=O)/C=C/C(=O)N[C@@H](C)C(=O)NCC(=O)N[C@@H](Cc1ccccc1)C(=O)O)c1ccccc1)C(=O)N[C@H](C(N)=O)C(C)C (HELM PEPTIDE1{[C[C@H](NC(=O)/C=C/C(=O)[*:2])C(=O)NCC(=O)N[C@@H](Cc1ccccc1)C(=O)O].Q.[Phg].L.V.[am]}$$$$V2.0)	68	30
CC(C)[C@H](NC(=O)[C@@H](NC(=O)[C@@H](NC(=O)[C@H](CCC(N)=O)NC(=O)/C=C/C(=O)N[C@@H](C)C(=O)NCC(=O)N[C@@H](Cc1ccccc1)C(=O)O)c1ccccc1)C(C)C)C(N)=O (HELM PEPTIDE1{[C[C@H](NC(=O)/C=C/C(=O)[*:2])C(=O)NCC(=O)N[C@@H](Cc1ccccc1)C(=O)O].Q.[Phg].V.V.[am]}$$$$V2.0)	34	46
CC(=O)NC[C@H](NC(=O)/C=C/C(=O)N[C@@H](C)C(=O)NCC(=O)N[C@@H](Cc1ccccc1)C(=O)O)C(=O)N[C@@H](Cc1ccccc1)C(=O)N[C@@H](C)C(=O)N[C@H](C(N)=O)C(C)C (HELM PEPTIDE1{[C[C@H](NC(=O)/C=C/C(=O)[*:2])C(=O)NCC(=O)N[C@@H](Cc1ccccc1)C(=O)O].[O=C([C@H](CN[*:3])N[*:1])[*:2]].F.A.V.[am]}|PEPTIDE2{[ac]}$PEPTIDE1,PEPTIDE2,2:R3-1:R2$$$V2.0)	17	13
CC(=O)NC[C@H](NC(=O)/C=C/C(=O)N[C@@H](C)C(=O)NCC(=O)N[C@@H](Cc1ccccc1)C(=O)O)C(=O)N[C@@H](Cc1ccccc1)C(=O)N[C@@H](CC(C)C)C(=O)N[C@H](C(N)=O)C(C)C (HELM PEPTIDE1{[C[C@H](NC(=O)/C=C/C(=O)[*:2])C(=O)NCC(=O)N[C@@H](Cc1ccccc1)C(=O)O].[O=C([C@H](CN[*:3])N[*:1])[*:2]].F.L.V.[am]}|PEPTIDE2{[ac]}$PEPTIDE1,PEPTIDE2,2:R3-1:R2$$$V2.0)	52	43
CC(=O)NC[C@H](NC(=O)/C=C/C(=O)N[C@@H](C)C(=O)NCC(=O)N[C@@H](Cc1ccccc1)C(=O)O)C(=O)N[C@@H](Cc1ccccc1)C(=O)N[C@H](C(=O)N[C@H](C(N)=O)C(C)C)C(C)C (HELM PEPTIDE1{[C[C@H](NC(=O)/C=C/C(=O)[*:2])C(=O)NCC(=O)N[C@@H](Cc1ccccc1)C(=O)O].[O=C([C@H](CN[*:3])N[*:1])[*:2]].F.V.V.[am]}|PEPTIDE2{[ac]}$PEPTIDE1,PEPTIDE2,2:R3-1:R2$$$V2.0)	44	32
